Assays:
[1] = Cytotoxicity against human mock-infected MT4 cells assessed as reduction in cell viability after 5 days by MTT assay; type: toxicity, cell-based
Summary of the method: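 Mock-infected MT-4 cells (6 × 10^5 cells/mL at seeding) with serial 5-fold compound dilutions in triplicate wells. Viability read by MTT after 5 days, absorbance at 540 and 690 nm, median OD of three wells. CC50 is the concentration reducing OD540 of mock-infected cells by 50%.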

[2] = tested on: Human immunodeficiency virus 1; experiment: Antiviral activity against HIV1 3B harboring reverse transcriptase F227L/V106A double mutant infected in human MT4 cells assessed as protection against virus induced cytotoxicity after 5 days by MTT assay; type: functional, cell-based; settings: Human immunodeficiency virus 1, 3B, MT4, 120 h
Summary of the method: (§1)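 MTT cytopathicity assay in MT-4 cells (6 × 10^5 cells/mL). Compounds serially diluted 5-fold in triplicate wells, run in parallel on infected and mock-infected cells. Virus added at 100−300 CCID50 per well. Viability read spectrophotometrically at 540 and 690 nm after 5 days, using the median OD of three wells. EC50 is the concentration giving 50% protection from viral cytopathogenicity.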

[3] = tested on: Human immunodeficiency virus 1; experiment: Antiviral activity against HIV1 3B harboring reverse transcriptase K103N mutant infected in human MT4 cells assessed as protection against virus induced cytotoxicity after 5 days by MTT assay; type: functional, cell-based; settings: Human immunodeficiency virus 1, 3B, MT4, 120 h; summary of the method: as §1
[4] = Selectivity index, ratio of CC50 for human mock-infected MT4 cells to EC50 for HIV1 3B harboring reverse transcriptase Y188L mutant infected in human MT4 cells; type: toxicity, cell-based; settings: MT4 cells (mock-infected for CC50, HIV-1 infected for EC50)
Summary of the method: (§2)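 Selectivity index is CC50/EC50. CC50 is the concentration that reduces OD540 of mock-infected MT-4 cells by 50% in the 5-day MTT assay. EC50 is the 50% protection from virus-induced cytopathicity, measured in parallel on infected wells.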

[5] = Selectivity index, ratio of CC50 for human mock-infected MT4 cells to EC50 for HIV1 3B harboring reverse transcriptase E138K mutant infected in human MT4 cells; type: toxicity, cell-based; settings: MT4 cells (mock-infected for CC50, HIV-1 infected for EC50); summary of the method: as §2
[6] = tested on: Human immunodeficiency virus 1; experiment: Antiviral activity against HIV1 3B harboring reverse transcriptase Y181C mutant infected in human MT4 cells assessed as protection against virus induced cytotoxicity after 5 days by MTT assay; type: functional, cell-based; settings: Human immunodeficiency virus 1, 3B, MT4, 120 h
Summary of the method: (§3)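 MTT cytopathicity assay in MT-4 cells (6 × 10^5 cells/mL). Compounds serially diluted 5-fold in triplicate wells, run in parallel on infected and mock-infected cells. Virus added at 100−300 CCID50 per well. Viability read spectrophotometrically at 540 and 690 nm after 5 days, using the median OD of three wells.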

[7] = Antiviral activity against HIV2 ROD harboring reverse transcriptase infected in human MT4 cells assessed as protection against virus induced cytotoxicity after 5 days by MTT assay; type: functional, cell-based, Human immunodeficiency virus type 2 (ISOLATE ROD); settings: Human immunodeficiency virus 2, MT4, 120 h; summary of the method: as §1
[8] = Selectivity index, ratio of CC50 for human mock-infected MT4 cells to EC50 for HIV1 RES056 harboring reverse transcriptase K103N/Y181C double mutant infected in human MT4 cells; type: toxicity, cell-based; settings: MT4 cells (mock-infected for CC50, HIV-1 infected for EC50); summary of the method: as §2
[9] = Selectivity index, ratio of CC50 for human mock-infected MT4 cells to EC50 for HIV1 3B harboring reverse transcriptase K103N mutant infected in human MT4 cells; type: toxicity, cell-based; settings: MT4 cells (mock-infected for CC50, HIV-1 infected for EC50); summary of the method: as §2
[10] = Selectivity index, ratio of CC50 for human mock-infected MT4 cells to EC50 for HIV1 3B harboring reverse transcriptase Y181C mutant infected in human MT4 cells; type: toxicity, cell-based; settings: MT4 cells (mock-infected for CC50, HIV-1 infected for EC50); summary of the method: as §2
[11] = tested on: Human immunodeficiency virus 1; experiment: Antiviral activity against wild type HIV1 3B harboring reverse transcriptase infected in human MT4 cells assessed as protection against virus induced cytotoxicity after 5 days by MTT assay; type: functional, cell-based; settings: Human immunodeficiency virus 1, 3B, MT4, 120 h; summary of the method: as §3
[12] = Selectivity index, ratio of CC50 for human mock-infected MT4 cells to EC50 for HIV1 3B harboring reverse transcriptase F227L/V106A double mutant infected in human MT4 cells; type: toxicity, cell-based; settings: MT4 cells (mock-infected for CC50, HIV-1 infected for EC50); summary of the method: as §2
[13] = tested on: Human immunodeficiency virus 1; experiment: Potency index, ratio of ETV EC50 to compound EC50 for HIV1 3B harboring reverse transcriptase Y181C mutant infected in human MT4 cells; type: functional
[14] = tested on: Human immunodeficiency virus 1; experiment: Potency index, ratio of ETV EC50 to compound EC50 for HIV1 3B harboring reverse transcriptase E138K mutant infected in human MT4 cells; type: functional
[15] = Selectivity index, ratio of CC50 for human mock-infected MT4 cells to EC50 for HIV1 3B harboring reverse transcriptase L100I mutant infected in human MT4 cells; type: toxicity, cell-based; settings: MT4 cells (mock-infected for CC50, HIV-1 infected for EC50); summary of the method: as §2
[16] = tested on: Human immunodeficiency virus 1; experiment: Antiviral activity against HIV1 3B harboring reverse transcriptase E138K mutant infected in human MT4 cells assessed as protection against virus induced cytotoxicity after 5 days by MTT assay; type: functional, cell-based; settings: Human immunodeficiency virus 1, 3B, MT4, 120 h; summary of the method: as §1
[17] = Selectivity index, ratio of CC50 for human mock-infected MT4 cells to EC50 for wild type HIV1 3B harboring reverse transcriptase infected in human MT4 cells; type: toxicity, cell-based; settings: MT4 cells (mock-infected for CC50, HIV-1 infected for EC50); summary of the method: as §2
[18] = tested on: Human immunodeficiency virus 1; experiment: Potency index, ratio of ETV EC50 to compound EC50 for HIV1 3B harboring reverse transcriptase YI88L mutant infected in human MT4 cells; type: functional
[19] = tested on: Human immunodeficiency virus 1; experiment: Antiviral activity against HIV1 3B harboring reverse transcriptase L100I mutant infected in human MT4 cells assessed as protection against virus induced cytotoxicity after 5 days by MTT assay; type: functional, cell-based; settings: Human immunodeficiency virus 1, 3B, MT4, 120 h; summary of the method: as §1
[20] = tested on: Human immunodeficiency virus 1; experiment: Antiviral activity against HIV1 3B harboring reverse transcriptase Y188L mutant infected in human MT4 cells assessed as protection against virus induced cytotoxicity after 5 days by MTT assay; type: functional, cell-based; settings: Human immunodeficiency virus 1, 3B, MT4, 120 h; summary of the method: as §1
[21] = Inhibition of recombinant wild type HIV1 reverse transcriptase using DIG-dUTP/biotin-dUTP/dTTP assessed as suppression of biotin-dUTP incorporation after 1 hr by ELISA; set-up: species or system Human immunodeficiency virus 1
Summary of the method: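 Recombinant WT HIV-1 RT in a Roche colorimetric kit: template plus DIG-dUTP, biotin-dUTP and dTTP, ±inhibitor, 1 h at 37 °C. Product captured on streptavidin plate 1 h at 37 °C, anti-DIG-POD 1 h at 37 °C, ABTS developed at 25 °C, read at OD405. IC50 is the concentration inhibiting biotin-dUTP incorporation by 50%.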

[22] = biological target: Human immunodeficiency virus type 1 reverse transcriptase (Human immunodeficiency virus 1, UniProt Q72547, K103N/Y181C); experiment: Inhibition of recombinant HIV1 reverse transcriptase K103N/Y181C double mutant using DIG-dUTP/biotin-dUTP/dTTP assessed as suppression of biotin-dUTP incorporation after 1 hr by ELISA
[23] = tested on: Human immunodeficiency virus 1; experiment: Fold resistance, ratio of IC50 for recombinant HIV1 reverse transcriptase K103N/Y181C double mutant to IC50 for wild type HIV1 reverse transcriptase
Summary of the method: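 Ratio of mutant to WT IC50. Recombinant WT and K103N/Y181C RT were assayed with a kit: template plus DIG-dUTP, biotin-dUTP and dTTP, with or without inhibitor, 1 h at 37 °C. Product was captured on streptavidin, detected with anti-DIG-POD and ABTS, and read at 405 nm. IC50 is the concentration inhibiting biotin-dUTP incorporation by 50%.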

Row | Structure (SMILES) | CC50 at 120 h [1] | EC50 [2] | EC50 [3] | selectivity ratio [4] | selectivity ratio [5] | EC50 [6] | EC50 [7] | selectivity ratio [8] | selectivity ratio [9] | selectivity ratio [10] | EC50 [11] | selectivity ratio [12] | Ratio EC50 [13] | Ratio EC50 [14] | selectivity ratio [15] | EC50 [16] | selectivity ratio [17] | Ratio EC50 [18] | EC50 [19] | EC50 [20] | other results
1 | Cc1cc(C#N)cc(C)c1Oc1nc(NC2CCN(Cc3ccc(NS(C)(=O)=O)cc3)CC2)nc2ccsc12 | 68300 nM | 32.2 nM | 1.9 nM | 8870 | 9900 | 6.9 nM | > 68300 nM | 261 | 35700 | 9890 | 1.5 nM | 2120 | 2 | 2 | 5020 | 6.9 nM | 44200 | 2 | 13.6 nM | 8.2 nM | 
2 | Cc1cc(C#N)cc(C)c1Oc1nc(NC2CCN(Cc3ccc(F)cc3)CC2)nc2ccsc12 | 141000 nM | 712 nM | 8.7 nM | 3140 | 4100 | 37.8 nM | ≥ 141000 nM | 131 | 16200 | 3740 | 7.5 nM | 198 |  |  | 1550 | 34.4 nM | 18700 |  | 90.9 nM | 44.8 nM | IC50 [21]: 810 nM; IC50 [22]: 2570 nM; Ratio IC50 [23]: 3.17
3 | CNS(=O)(=O)c1ccc(CN2CCC(Nc3nc(Oc4c(C)cc(C#N)cc4C)c4sccc4n3)CC2)cc1 | 4420 nM | 4.1 nM | 1.5 nM | 647 | 665 | 4.8 nM | > 4420 nM | 136 | 2880 | 911 | 1.5 nM | 1090 | 2 | 2 | 972 | 6.6 nM | 2790 | 2 | 4.5 nM | 6.8 nM | 
4 | Cc1cc(C#N)cc(C)c1Oc1nc(NC2CCN(Cc3ccc(S(C)(=O)=O)cc3)CC2)nc2ccsc12 | 22300 nM | 44 nM | 12 nM | 543 | 566 | 36 nM | > 22300 nM | 50 | 1800 | 622 | 22.1 nM | 507 |  |  | 306 | 39 nM | 1000 |  | 73 nM | 41 nM | IC50 [21]: 1510 nM; IC50 [22]: 2830 nM; Ratio IC50 [23]: 1.87
5 | Cc1cc(C#N)cc(C)c1Oc1nc(NC2CCN(Cc3ccc(C(N)=O)cc3)CC2)nc2ccsc12 | 95400 nM | 10.7 nM | 1.8 nM | 11100 | 21300 | 5.3 nM | > 95400 nM | 1110 | 53800 | 18100 | 1.4 nM | 8860 | 2 | 2 | 8760 | 4.5 nM | 66900 | 2 | 10.8 nM | 8.6 nM | 
